Consider seven compounds from ChEMBL document CHEMBL1125287, “Synthesis and antifolate evaluation of the 10-propargyl derivatives of 5-deazafolic acid, 5-deazaaminopterin, and 5-methyl-5-deazaaminopterin” (J Med Chem, 1992).

One test has as its target T1, Dihydrofolate reductase (Mus musculus, UniProt P00375).
T1 sequence (P00375 whole entry): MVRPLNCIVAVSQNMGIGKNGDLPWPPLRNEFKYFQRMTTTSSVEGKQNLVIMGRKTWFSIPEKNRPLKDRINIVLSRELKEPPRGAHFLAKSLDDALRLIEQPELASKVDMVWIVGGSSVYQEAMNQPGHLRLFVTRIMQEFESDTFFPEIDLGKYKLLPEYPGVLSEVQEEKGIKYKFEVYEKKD
In words: The compound was tested for its inhibitory activity against dihydrofolate reductase(DHFR) derived from L1210 cells. The class given is cell-based.

In test [1] the test system is L1210. In words: Km value for its transport after influx into L1210 cells. The class given is functional, cell-based. The following applies: Mus musculus.
Test [2] relates to L1210. In words: The compound was tested for its growth inhibitory activity against L1210 cells. It counts as functional, cell-based. The following applies: Mus musculus.
Test [3] has as its system L1210. In words: k value for its transport after efflux through L1210 cells. The class given is functional, Mus musculus.
Test [4] addresses T2, Thymidylate synthase (Lactobacillus casei, UniProt P00469).
T2 sequence (P00469 whole entry): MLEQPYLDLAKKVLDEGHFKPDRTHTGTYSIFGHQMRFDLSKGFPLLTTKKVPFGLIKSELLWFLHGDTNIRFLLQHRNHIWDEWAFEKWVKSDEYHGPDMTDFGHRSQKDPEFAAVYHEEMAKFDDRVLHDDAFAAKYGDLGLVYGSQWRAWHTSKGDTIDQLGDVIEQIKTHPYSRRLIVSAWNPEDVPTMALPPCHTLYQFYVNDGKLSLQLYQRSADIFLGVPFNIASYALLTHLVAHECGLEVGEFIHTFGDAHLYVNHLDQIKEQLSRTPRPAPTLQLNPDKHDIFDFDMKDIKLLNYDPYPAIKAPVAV
Briefly: The compound was tested for its inhibitory activity (IC50) against thymidylate synthase(TS) derived from Lactobacillus casei. Details: species or system Lacticaseibacillus casei.

Test [5] relates to Mus musculus. Briefly: Antitumor effect (36 mg/kg) against EO771 mammary adenocarcinoma in mice measured as average weight change on day 14. It counts as functional. The procedure, abridged:
(§1)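 Mice implanted with EO771 mammary adenocarcinoma were dosed once daily for 5 days, starting 1 day after tumor implantation, with 10 mice per group. On day 7 and day 14 the following were recorded: average body weight change in grams, toxic deaths, tumor-free animals and average tumor volume. Volume was calculated as 4/3πr³ in mm³, and T/C is treated/control volume.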

The test system of test [6] is Mus musculus. In words: Antitumor effect (36 mg/kg) against EO771 mammary adenocarcinoma in mice measured as Tumor free/total on day 14. It counts as functional. The procedure, abridged: as §1
Test [7] concerns Mus musculus. In words: Antitumor effect (36 mg/kg) against EO771 mammary adenocarcinoma in mice measured as Tumor free/total on day 7. It counts as functional. In a few lines: as §1
The test system of test [8] is Mus musculus. In words: Antitumor effect (36 mg/kg) against EO771 mammary adenocarcinoma in mice measured as T/C(treated/control) on day 14. The class given is functional. In a few lines: as §1
Test [9] concerns Mus musculus. In words: Antitumor effect (36 mg/kg) against EO771 mammary adenocarcinoma in mice measured as T/C(treated/control) on day 7. It counts as functional. In a few lines:
as §1

In test [10] the test system is Mus musculus. In words: Antitumor effect (36 mg/kg) against EO771 mammary adenocarcinoma in mice measured as Toxic deaths/total on day 14. It counts as functional. In a few lines:
(§2)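 EO771 mammary adenocarcinoma implanted in mice, 10 animals per group. Dosing was once daily for 5 days, starting 1 day after tumor implantation. Toxic deaths were counted over the total on the evaluation day (day 7 or day 14), together with average weight change, tumor volume (4/3πr³, treated/control) and tumor-free animals.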

Test [11] deals with Mus musculus. In words: Antitumor effect (36 mg/kg) against EO771 mammary adenocarcinoma in mice measured as toxic deaths out of 10 mice tested. The class given is functional. In a few lines: as §2
For test [12], the system named is Mus musculus. Briefly: Antitumor effect (36 mg/kg) against EO771 mammary adenocarcinoma in mice measured as average weight change on day 7. The class given is functional. The procedure, abridged:
as §1

Test [13] relates to Mus musculus. Briefly: Antitumor effect (3 mg/kg) against EO771 mammary adenocarcinoma in mice measured as Average weight change on day 14. It counts as functional. The procedure, abridged:
as §1

The test system of test [14] is Mus musculus. Briefly: Antitumor effect (3 mg/kg) against EO771 mammary adenocarcinoma in mice measured as Average weight change on day 7. It counts as functional. The procedure, abridged: as §1
Test [15] relates to Mus musculus. In words: Antitumor effect (3 mg/kg) against EO771 mammary adenocarcinoma in mice measured as toxic deaths out of 10 mice tested. It counts as functional. In a few lines: as §2
Test [16] relates to Mus musculus. In words: Antitumor effect (3 mg/kg) against EO771 mammary adenocarcinoma in mice measured as Tumor free/total on day 14. The class given is functional. In a few lines:
as §1

In test [17] the test system is Mus musculus. In words: Antitumor effect (3 mg/kg) against EO771 mammary adenocarcinoma in mice measured as Tumor free/total on day 7. It counts as functional. The procedure, abridged:
as §1

Test [18] concerns Mus musculus. Briefly: Antitumor effect (3 mg/kg) against EO771 mammary adenocarcinoma in mice measured as T/C(treated/control) on day 14. The class given is functional. In a few lines:
as §1

The test system of test [19] is Mus musculus. Briefly: Antitumor effect (3 mg/kg) against EO771 mammary adenocarcinoma in mice measured as T/C(treated/control) on day 7. The class given is functional. The procedure, abridged: as §1
The test system of test [20] is Mus musculus. Briefly: Antitumor effect (3 mg/kg) against EO771 mammary adenocarcinoma in mice measured as Toxic deaths/total on day 14. The class given is functional. The procedure, abridged:
as §2

Test [21] concerns the target T3, Thymidylate synthase (Homo sapiens, UniProt P04818). In words: The compound was tested for its inhibitory activity against thymidylate synthase(TS) derived from K562 cells. It counts as cell-based.
Another test relates to HL-60. In words: The compound was tested for its growth inhibitory activity against HL60 cells. The following applies: Homo sapiens. The class given is functional, cell-based.
For the next test, the system named is CCRF S-180. In words: The compound was tested for its growth inhibitory activity against S180 cells. It counts as functional, cell-based. The following applies: Mus musculus.
For test [22], the target named is T3, Thymidylate synthase. Briefly: The compound was tested for its inhibitory activity against thymidylate synthase(TS) derived from H35F/F cells.

T3 sequence (P04818 whole entry): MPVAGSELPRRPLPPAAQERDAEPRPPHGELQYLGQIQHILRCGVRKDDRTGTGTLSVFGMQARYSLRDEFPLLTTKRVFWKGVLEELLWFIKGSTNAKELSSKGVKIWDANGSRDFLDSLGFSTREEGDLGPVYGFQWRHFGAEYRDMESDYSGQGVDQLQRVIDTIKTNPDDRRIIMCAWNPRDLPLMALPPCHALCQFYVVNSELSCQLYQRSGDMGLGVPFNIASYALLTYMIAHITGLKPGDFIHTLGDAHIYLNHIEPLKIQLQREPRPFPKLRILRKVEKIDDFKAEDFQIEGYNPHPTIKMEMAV

On Dihydrofolate reductase, `C#CCN(Cc1cnc2nc(N)nc(N)c2c1)c1ccc(C(=O)NC(CCC(=O)O)C(=O)O)cc1` (stereo not given) displayed a Ki of 0.00585 nM. Further, in the test on L1210 [1], the Michaelis-Menten constant (Km) is 1.8 µM. Besides, in the test on L1210 [2], the concentration for half-maximal inhibition (IC50) turned out to be 0.64 nM. In the test with L1210 [3], the k amounted to 0.23 min⁻¹.
Take `C#CCN(Cc1cnc2nc(N)[nH]c(=O)c2n1)c1ccc(C(=O)NC(CCC(=O)O)C(=O)O)cc1` (stereo not given): at Thymidylate synthase [4], the IC50 was 3900 nM.
For `C#CCN(Cc1cnc2nc(N)nc(N)c2c1C)c1ccc(C(=O)NC(CCC(=O)O)C(=O)O)cc1` (stereo not given), the Ki on Dihydrofolate reductase was 0.00687 nM. For the same compound, the Km with L1210 [1] was found to be 0.57 µM. Moreover, in the test on L1210 [2], the half-maximal inhibitory concentration (IC50) was 0.13 nM. Moreover, the AWC in the test on Mus musculus [5] is reported as -0.6 g; in the test on Mus musculus [12], -1.9 g. The Tumor free/total with Mus musculus [6] and in the test on Mus musculus [7] was 2 each time. For the same compound, the T/C in the test on Mus musculus [8] amounted to 0.08; with Mus musculus [9] it was 0.09. This compound also displayed a Deaths/total in the test with Mus musculus [10] of 0. The same compound registered a Toxic deaths in the test on Mus musculus [11] of 0. Also, the k in the test on L1210 [3] worked out at 0.24 min⁻¹.
As to `CN(Cc1cnc2nc(N)nc(N)c2n1)c1ccc(C(=O)N[C@@H](CCC(=O)O)C(=O)O)cc1` [METHOTREXATE], in the test on L1210 [1], the Michaelis constant (Km) was determined as 4.86 µM. Further, the AWC with Mus musculus [13] is on record as 0.8 g; with Mus musculus [14] it was -0.4 g. Moreover, the Toxic deaths with Mus musculus [15] is 0. Further, the Tumor free/total in the test on Mus musculus [16] and in the test with Mus musculus [17] was 0 in each case. Besides, the T/C with Mus musculus [18] was 0.79; with Mus musculus [19], 0.74. In the test with L1210 [3], this compound returned a k of 0.21 min⁻¹. Besides, the Deaths/total in the test with Mus musculus [20] is 0.
Take `C#CCN(Cc1ccc2nc(N)nc(O)c2n1)c1ccc(C(=O)NC(CCC(=O)O)C(=O)O)cc1` (stereo not given): the midpoint of inhibition against Thymidylate synthase [21], the IC50, lay at 2400 nM.
With `C#CCN(Cc1ccc2[nH]c(N)nc(=O)c2c1)c1ccc(C(=O)NC(CCC(=O)O)C(=O)O)cc1` (stereo not given), the half-maximal inhibitory concentration (IC50) in the test with HL-60 worked out at 5290 nM; in the test with L1210 [2], 2610 nM; with CCRF S-180, 1970 nM.
With `C#CCN(Cc1cnc2nc(N)nc(O)c2c1)c1ccc(C(=O)NC(CCC(=O)O)C(=O)O)cc1` (stereo not given), the concentration for half-maximal inhibition (IC50) with HL-60 turned out to be 721 nM; in the test with L1210 [2] it was 1500 nM; in the test on CCRF S-180, 2350 nM; against Thymidylate synthase [22], 90 nM.
